According to ChEMBL document CHEMBL1795344, “Design, synthesis and antitumor evaluation of phenyl N-mustard-quinazoline conjugates” (Bioorg Med Chem, 2011):
pIC50: −log10 of the molar value. Active and inactive are the calls of the source. The rule behind the calls is not given here.

Experiments:
CCRF-CEM [1] = experiment: Cytotoxicity against human taxol-resistant CCRF-CEM cells after 72 hrs by XTT assay; type: functional, cell-based
Outline: (§1)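 CCRF-CEM and its Taxol- and vinblastine-resistant sublines were incubated 72 h, then given phenazine methosulfate-XTT for 6 h at 37 °C. Absorbance was read at 450 and 630 nm. IC50 came from median-effect analysis of dose-effect data at six or seven concentrations.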

Mus musculus [2] = experiment: Toxicity in human MX1 cells xenografted athymic nude Swiss mouse assessed as body weight loss at 30 mg/kg, iv every two days for three times followed by 40 mg/kg, iv every two days for 5 times relative to control; type: organism-based; details: in vivo
Mus musculus [3] = experiment: Toxicity in human PC3 cells xenografted athymic nude Swiss mouse assessed as mouse mortality at 55 mg/kg, iv every two days for six times; type: organism-based, PC-3; set-up: dose 55 mg/kg, route intravenous; details: in vivo
Mus musculus [4] = experiment: Toxicity in human PC3 cells xenografted athymic nude Swiss mouse assessed as body weight loss at 55 mg/kg, iv every two days for six times relative to control; type: organism-based, PC-3; set-up: dose 55 mg/kg, route intravenous; details: in vivo
PC-3 [5] = experiment: Cytotoxicity against human PC3 cells after 72 hrs by Alamar blue assay; type: functional, cell-based; details: PC-3, 72 h
Outline: (§2)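 H1299 and PC3 cells were exposed 72 h, then given Alamar blue for 6 h at 37 °C. Absorbance was read at 570 and 600 nm. IC50 came from median-effect analysis of dose-effect data at six or seven concentrations.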

Nucleic Acid = experiment: Induction of pEGFP-N1 plasmid DNA interstrand cross-linking at 1 to 20 uM by alkaline agarose gel shift assay; type: nucleic-acid assay
Outline: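 pEGFP-N1 plasmid DNA (1500 ng) was incubated with compound (1, 10, 20 μM) in 3 mM NaCl/1 mM sodium phosphate pH 7.4/1 mM EDTA for 2 h at 37 °C. It was then BamHI-linearized, ethanol-precipitated and denatured in 0.5 N NaOH-10 mM EDTA. Samples were run on a 0.8% alkaline agarose gel at 4 °C, 18 V for 22 h, stained with ethidium bromide.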

HCT-116 = experiment: Cytotoxicity against human HCT116 cells after 72 hrs by SRB assay; type: functional, cell-based; details: HCT-116, 72 h
Outline: (§3)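 MX-1 and HCT-116 solid tumor cells were exposed 72 h, with growth read by SRB staining on a microplate spectrophotometer. IC50 came from median-effect analysis of dose-effect data at six or seven concentrations.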

CCRF-CEM [6] = experiment: Cytotoxicity against human CCRF-CEM cells after 72 hrs by XTT assay; type: functional, cell-based; outline: as §1
CCRF-CEM [7] = experiment: Cytotoxicity against human vinblastine-resistant CCRF-CEM cells after 72 hrs by XTT assay; type: functional, cell-based; outline: as §1
CCRF-CEM [8] = experiment: Ratio of IC50 for human taxol-resistant CCRF-CEM cells to IC50 for human CCRF-CEM cells; type: functional
PC-3 [9] = experiment: Anticancer activity against human PC3 cells xenografted in athymic nude Swiss mouse assessed as tumor growth inhibition at 55 mg/kg, iv every two days for six times relative to control; type: functional; set-up: scale not given: the % may be the effect or the level left
Mus musculus [10] = experiment: Toxicity in human MX1 cells xenografted athymic nude Swiss mouse assessed as mouse mortality at 30 mg/kg, iv every two days for three times followed by 40 mg/kg, iv every two days for 5 times; type: organism-based; details: in vivo
[11] = Cytotoxicity against human H1299 cells after 72 hrs by Alamar blue assay; type: functional, cell-based; details: NCI-H1299, 72 h; outline: as §2
MX1 [12] = experiment: Antitumor activity against human MX1 cells xenografted in athymic nude Swiss mouse assessed as tumor growth inhibition at 30 mg/kg, iv every two days for three times followed by 40 mg/kg, iv every two days for 5 times relative to control; type: functional; set-up: scale not given: the % may be the effect or the level left
MX1 [13] = experiment: Cytotoxicity against human MX1 cells after 72 hrs by SRB assay; type: functional, cell-based; details: MX1, 72 h; outline: as §3
CCRF-CEM [14] = experiment: Ratio of IC50 for human vinblastine-resistant CCRF-CEM cells to IC50 for human CCRF-CEM cells; type: functional
MX1 [15] = experiment: Antitumor activity against human MX1 cells xenografted in athymic nude Swiss mouse assessed as tumor growth inhibition at 50 and 60 mg/kg, iv every two days for three times followed by 70 mg/kg, iv every two days for two times relative to control; type: functional; set-up: scale not given: the % may be the effect or the level left
Mus musculus [16] = experiment: Toxicity in human MX1 cells xenografted athymic nude Swiss mouse assessed as mouse mortality at 50 and 60 mg/kg, iv every two days for three times followed by 70 mg/kg, iv every two days for two times; type: organism-based; details: in vivo
Mus musculus [17] = experiment: Toxicity in human MX1 cells xenografted athymic nude Swiss mouse assessed as body weight loss at 50 and 60 mg/kg, iv every two days for three times followed by 70 mg/kg, iv every two days for two times relative to control; type: organism-based; details: in vivo

SMILES | pIC50 (CCRF-CEM [1]) | Activity (Mus musculus [2]) | Activity (Mus musculus [3]) | Activity (Mus musculus [4]) | pIC50 (PC-3 [5]) | Activity (Nucleic Acid) | pIC50 (HCT-116) | pIC50 (CCRF-CEM [6]) | pIC50 (CCRF-CEM [7]) | Ratio IC50 (CCRF-CEM [8]) | Activity (PC-3 [9]) | Activity (Mus musculus [10]) | pIC50 [11] | Activity (MX1 [12]) | pIC50 (MX1 [13]) | Ratio IC50 (CCRF-CEM [14]) | Activity (MX1 [15]) | Activity (Mus musculus [16]) | Activity (Mus musculus [17])
O=C(Nc1ccc(N(CCCl)CCCl)cc1)Nc1ccc2ncnc(Nc3cccc(Cl)c3F)c2c1 | 5.81 | 6% | Non-toxic | 6% | 5.20 | Active | 5.42 | 6.12 | 5.98 | 2.07 | 69% | Non-toxic | 5.26 | 52% | 5.34 | 1.39 |  |  | 
O=C(Nc1ccc(N(CCCl)CCCl)cc1)Nc1ccc2ncnc(Nc3ccc(F)c(Cl)c3)c2c1 | 5.94 |  |  |  |  |  | 5.47 | 6.00 | 5.94 | 1.16 |  |  |  |  | 5.27 | 1.14 | 72% | Non-toxic | 5%
